MrgX1 PAM = positive allosteric modulators of MrgX1, primary screen, HEK293 cells, Fluo-4 calcium flux; Mas-related G-protein coupled receptor member X1 (Homo sapiens), Q96LB2; FDSS; active compounds read high; B-score at 10 µM; actives 0.63% (n = 310,000);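 active = plate-corrected calcium response at least 3 library SD above typical, normal starting fluorescence, not activating the receptor alone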;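 also: compound read alongside a low EC10 to EC30 dose of BAM8-22 agonist; peak minus trough fluorescence over baseline measured at the second addition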
Target sequence (Q96LB2 whole entry, looked up): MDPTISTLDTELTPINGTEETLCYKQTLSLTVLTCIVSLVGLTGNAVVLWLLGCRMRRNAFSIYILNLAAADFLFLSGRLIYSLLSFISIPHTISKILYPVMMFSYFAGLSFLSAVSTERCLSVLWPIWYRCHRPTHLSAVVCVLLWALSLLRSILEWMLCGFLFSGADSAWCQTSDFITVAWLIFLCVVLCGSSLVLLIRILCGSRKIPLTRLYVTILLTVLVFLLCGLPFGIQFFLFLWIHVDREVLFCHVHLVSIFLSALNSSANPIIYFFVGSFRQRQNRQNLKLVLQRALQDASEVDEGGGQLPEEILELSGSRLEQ
RGS4 block = RGS4 inhibitors, primary screen, cell-based, HEK293 M3R inducible RGS4, calcium flux. actives 0.45% (n = 310,000). B-score at 10 µM. Regulator of G-protein signaling 4 (Homo sapiens), P49798. Fluo-4 calcium flux; active compounds read high; triggered by carbachol at its EC20;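 active = B-score, a plate-corrected calcium signal, over three deviations above library mean, with baseline fluorescence within five deviations of library mean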;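 also: RGS4 expression induced by doxycycline in cells with stable M3 receptor; B-score is computed from the integrated fluorescence ratio over baseline after carbachol; higher B-score means a larger calcium signal and so more RGS4 inhibition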
Target sequence (P49798 whole entry, looked up): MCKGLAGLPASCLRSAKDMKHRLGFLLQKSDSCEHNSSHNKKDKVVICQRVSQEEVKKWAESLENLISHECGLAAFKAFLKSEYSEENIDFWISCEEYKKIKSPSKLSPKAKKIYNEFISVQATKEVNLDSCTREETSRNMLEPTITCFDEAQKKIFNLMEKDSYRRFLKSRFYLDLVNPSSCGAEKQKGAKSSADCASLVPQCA
MrgX1 ag = agonists of human MrgX1 receptor, primary screen, HEK293 cells, Fluo-4 calcium flux. Mas-related G-protein coupled receptor member X1 (Homo sapiens), Q96LB2. B-score at 10 µM. Fluo-4 calcium fluorescence, agonist mode; active compounds read high. actives 0.44% (n = 310,000). AID 588627, 2011;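 active = calcium response B-score plate-corrected fluorescence ratio at least 3 library SD, with starting fluorescence B-score inside 5 SD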
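Assay system: MrgX1-expressing HEK293 cells / Amount: fifteen thousand cells per well / Doses: test compound in the initial addition of three / Timing: cells plated overnight, dye loaded 0.5 h 37 °C, 0.5 h room temperature / Technique: kinetic calcium dye fluorescence, Fluo-4 NW / Control set: positive and negative controls per plate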
RGS4 pot = RGS4 potentiators or activators, primary screen, cell-based, HEK293 M3R inducible RGS4, calcium flux | B-score at 10 µM | carbachol calcium flux Fluo4; active compounds read low | actives 0.92% (n = 310,000) | AID 463111, 2010;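 active = B-score of the integrated calcium signal more than 4 SD below the library mean, with starting fluorescence not abnormally high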;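 also: negative B-score means reduced calcium response which marks RGS4 activation or potentiation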
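Assay system: HEK293 FlpIn-TREx cells, stable M3R, doxycycline-inducible RGS4 / Probe or stimulus: carbachol, ECmax concentration / Times: overnight RGS4 induction, 30 min dye load 37 °C, 20 min compound RT / Signal: kinetic calcium fluorescence imaging with Fluo4-AM dye, 2 µM / Measure: Agonist-evoked peak-minus-minimum fluorescence over baseline, integrated ratio, B score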
MrgX1 antag = antagonists of human MrgX1 receptor, primary screen, HEK293 cells, Fluo-4 calcium flux. Mas-related G-protein coupled receptor member X1 (Homo sapiens), Q96LB2. BAM8-22 antagonism; active compounds read low. B-score at 10 µM. actives 1.3% (n = 310,000). AID 588676, 2011;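 active = calcium-response B-score plate-corrected more than 3 library SD below zero, starting fluorescence within 5 deviations, no agonist response on first addition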;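 also: peak minus trough fluorescence over baseline after final BAM8-22 challenge near maximal dose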
RGS4 act valid = reduced carbachol calcium response, RGS4-induced M3R cells, confirmation, RGS4 activator project, cell-based, HEK293 M3R/RGS4 inducible, calcium flux, duplicate | shares compounds with RGS4 pot | carbachol calcium flux Fluo4 | inhibition, % at 10 µM | actives 89% (n = 1,100);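 active = inhibition above 3 SD of the buffer control wells, cut at about 41% in these data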;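 also: signal is the integrated peak-minus-minimum Fluo4 fluorescence over baseline ratio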
M3R Ca counter = activity in cells without induced RGS4 expression | AID 602283 | shares compounds with RGS4 pot | actives 82% (n = 1,100) | inhibition, % at 10 µM | HEK293 M3R non-induced RGS4, Fluo4 calcium flux; after carbachol challenge at its EC90;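 active = inhibition exceeding 3 SD of buffer-only control wells, cut at about 26% in these data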;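 also: percent drop in integrated peak-minus-baseline over baseline Fluo4 ratio after carbachol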
Starred values were filed as active, the others as inactive; i = inactive; . = not tested or not shown. Shown are actives, neighbours in structure and some others; about 3.5% of the full set was active somewhere.

SMILES	MrgX1 PAM	RGS4 block	MrgX1 ag	RGS4 pot	MrgX1 antag	RGS4 act valid	M3R Ca counter
O=C(COc1ccccc1)N1CCc2ccccc21	i	i	i	i	i	.	.
CCN(CC)CC#CC(O)(c1ccccc1)c1ccccc1	i	i	i	-13*	i	94*	92*
O=C(O)c1ccc(NC(=O)C2(c3ccccc3)CCCC2)cc1	i	i	i	i	i	.	.
COC(=O)CSc1nc2sc3c(c2c(=O)[nH]1)CCC3	i	i	i	i	i	.	.
Cn1c(=O)oc2cc(S(=O)(=O)NCCC(=O)N3CCN(c4ccccc4F)CC3)ccc21	i	i	i	i	i	.	.
Cc1ccccc1OCC(=O)Nc1cc(Cl)ccc1Oc1ccccc1	i	i	i	i	i	.	.
CC1CCCN(CC(=O)Nc2ccc(S(=O)(=O)N3CCCCCC3)cc2)C1 (configuration not stated)	i	i	i	i	i	.	.
Brc1cccc(OCCCN2CCCCCC2)c1	i	i	i	-8.5*	i	76*	84*
CCC(=O)Nc1ccc(N/C(N)=N/c2nc(C)cc(C)n2)cc1	i	i	i	i	i	.	.
Cn1c(=O)c2c(ncn2CCOc2ccc(F)cc2)n(C)c1=O	i	i	i	-8.9*	i	0	0
O=C(COC(=O)C1CCN(c2ccc(C(F)(F)F)cn2)CC1)c1ccc(Cl)cc1	i	i	i	-7.8*	i	76*	31*
COc1ccc(C2c3ccc4ccccc4c3Oc3ncn(CCCN(C)C)c(=N)c32)cc1 (configuration not stated)	i	i	i	-8.6*	i	40*	84*
CC(=O)OC1CC(C)N(C(=O)c2ccccc2)c2ccc(C)cc21 (configuration not stated)	i	i	i	i	i	.	.
CCN(CC)CCC#CC(O)(c1ccccc1)c1ccccc1	i	i	i	-8.1*	i	93*	89*
Cc1ccc(-c2cc(C(=O)O)n[nH]2)o1	i	i	i	i	i	.	.
Cc1ccc(C)c(N2CCN(C(=O)c3ccc(CS(=O)(=O)c4ccccc4C)o3)CC2)c1	i	i	i	-8.8*	i	88*	66*
Cc1ccc(/C=C/C(=O)NCCc2c[nH]c3ccccc23)o1	i	i	i	i	i	.	.
CCNCc1ccc(OCc2cccs2)c(OCC)c1	i	i	i	-8.9*	i	62*	0
CCn1c(=O)c(C(=O)CN2CCN(S(=O)(=O)c3ccc(C)cc3C)CC2)c(N)n(Cc2ccccc2)c1=O	i	i	i	i	i	.	.
CCOC(=O)c1cc2c(ccn2C)n1Cc1ccccc1C	i	i	i	-8.8*	i	84*	40*
CCCCn1c(N)c(N(CCOC)C(=O)CCNC(=O)c2ccccc2Cl)c(=O)[nH]c1=O	i	i	i	i	i	.	.
S=c1[nH]nc(-c2ccc(Cl)cc2Cl)n1Cc1ccccc1	i	i	i	-7.8*	i	91*	58*
Cc1oc2c(c(C)cc3oc(=O)c(CC(=O)NCC(=O)NCC(=O)O)c(C)c32)c1C	i	i	i	i	i	.	.
COc1ccc(C(CCN(Cc2ccc(OC)c(OC)c2)C(C)=O)c2ccccc2)cc1 (configuration not stated)	i	i	i	i	i	.	.
COc1ccc2cc3cc(C(=O)Nc4ccccc4N4CCN(C)CC4)oc3nc2c1	i	i	i	-8.9*	i	40*	0
SMILES	MrgX1 PAM	RGS4 block	MrgX1 ag	RGS4 pot	MrgX1 antag	RGS4 act valid	M3R Ca counter
COc1cccc(CN2CCNC(=O)C2CC(=O)N2CCOc3ccccc3C2)c1OC (configuration not stated)	i	i	i	i	i	.	.
CN1CCN(C2=Cc3cc(Cl)ccc3Sc3cc(F)ccc32)CC1	i	i	i	-8*	i	92*	91*
CCOC(=O)N1CCC(NC2CCCCCCC2)CC1	i	i	i	-8.1*	i	82*	0
CCN(CC#CCC(O)(c1ccccc1)c1ccccc1)C(C)C	i	i	i	-8.3*	i	79*	30*
COCC1CCN(C(=O)CCc2nnc(CCCCc3ccccc3)o2)CC1	i	i	i	i	i	.	.
CCN=C1SC(C(=O)Nc2cccc(Br)c2)CC(=O)N1CC (configuration not stated)	i	i	i	-7.8*	i	56*	84*
O=C(c1ccco1)N1CCC(c2nc(-c3ccc(F)cc3)no2)CC1	i	i	i	i	i	.	.
Cn1c(-c2ccccn2)[n+](C)c2ccccc21	i	i	i	i	i	.	.
CC(C)CNCC(=O)N1c2ccccc2Sc2ccccc21	i	i	i	-8*	i	86*	50*
O=C1CSC2(C(=O)N3CCCc4cccc2c43)N1c1cccc(C(F)(F)F)c1 (configuration not stated)	i	i	i	-8.2*	i	90*	76*
CS(=O)(=O)c1ccc2nc(NC(=O)c3ccc(Cn4cc(Br)cn4)o3)sc2c1	i	i	i	-8.8*	i	63*	0
O=C1NC2CCc3nc4ccccc4c(=O)n3C2=Nc2ccccc21 (configuration not stated)	i	i	i	-9.8*	i	0	0
CCCC(=O)NC(=S)Nc1cccc(Cl)c1N1CCCCC1	i	i	i	-8.9*	i	94*	64*

Screens (PubChem)
